Here are results for two compounds from ChEMBL document CHEMBL2401654, “Synthesis, characterization, and biological assessment of the four stereoisomers of the H(3) receptor antagonist 5-fluoro-2-methyl-N-[2-methyl-4-(2-methyl[1,3']bipyrrolidinyl-1'-yl)phenyl]benzamide” (Bioorg Med Chem Lett, 2013).

A word on the inhibition: it is the relative decrease from the control value, in per cent. Read a low inhibition as a weak effect. What is called pIC50 is −log10 of the IC50, conventionally taken in molar units. A low value points to a large IC50. For orientation: pKi means −log10 of the Ki, conventionally taken in molar units.

pIC50, pKi: −log10 of the molar value.

Data set [1] is described as follows: Genotoxicity in micronucleus (unknown origin).
Another data set deals with Salmonella typhimurium. Nature of the data set: Mutagenic activity in Salmonella typhimurium by Ames test. Type of data set: toxicity, organism-based. To be noted: salmonella enterica subsp. enterica serovar typhimurium. In general terms: In the Ames test, an excess of revertant colonies over the control signals mutagenicity.
Data set [2] has as its target T1, hERG (KCNH2) (Homo sapiens, UniProt Q12809). Description: Inhibition of human ERG transfected in CHO cells at 10 uM by patch clamp assay relative to control. The format is cell-based. To be noted: CHO cells transfected with human ERG. A digest of the protocol: (§1)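 Whole-cell patch clamp on CHO cells stably transfected with the human ERG gene.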
Data set [3] deals with T1, hERG (KCNH2). Nature of the data set: Inhibition of human ERG transfected in CHO cells at 1 uM by patch clamp assay relative to control. The format is cell-based. To be noted: CHO cells transfected with human ERG. A digest of the protocol: as §1
(The patch-clamp technique gives a direct electrical read-out from membranes.)

For a further data set, the target named is Cytochrome P450 3A4 (Homo sapiens, UniProt P08684). Nature of the data set: Inhibition of CYP3A4 (unknown origin). Type of data set: ADME.
The target of the next data set is Cytochrome P450 2C19 (Homo sapiens, UniProt P33261). Nature of the data set: Inhibition of CYP2C19 (unknown origin). Type of data set: ADME.
Another data set deals with Cytochrome P450 2D6 (Homo sapiens, UniProt P10635). Nature of the data set: Inhibition of CYP2D6 (unknown origin). Type of data set: ADME.
Another data set addresses Cytochrome P450 2C9 (Homo sapiens, UniProt P11712). Nature of the data set: Inhibition of CYP2C9 (unknown origin). The format is ADME.
For the next data set, the target named is T2, Cytochrome P450 2B6 (Homo sapiens, UniProt P20813).
T2 sequence (P20813 whole entry): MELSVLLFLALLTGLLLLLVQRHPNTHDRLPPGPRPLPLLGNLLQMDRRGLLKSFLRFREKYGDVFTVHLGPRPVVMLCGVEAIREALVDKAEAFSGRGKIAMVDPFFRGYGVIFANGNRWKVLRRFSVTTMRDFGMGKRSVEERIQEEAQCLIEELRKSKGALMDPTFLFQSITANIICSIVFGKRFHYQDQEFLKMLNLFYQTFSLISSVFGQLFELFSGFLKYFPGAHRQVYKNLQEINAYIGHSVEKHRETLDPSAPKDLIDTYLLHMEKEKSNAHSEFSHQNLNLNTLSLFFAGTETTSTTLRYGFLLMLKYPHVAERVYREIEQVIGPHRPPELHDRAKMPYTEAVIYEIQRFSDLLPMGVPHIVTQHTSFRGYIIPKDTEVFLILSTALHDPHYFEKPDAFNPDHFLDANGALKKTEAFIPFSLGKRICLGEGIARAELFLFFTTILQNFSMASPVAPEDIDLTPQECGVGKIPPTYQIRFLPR
Description: Inhibition of CYP2B6 (unknown origin). The format is ADME.

The target of another data set is T3, Cytochrome P450 1A2 (Homo sapiens, UniProt P05177).
T3 sequence (P05177 whole entry): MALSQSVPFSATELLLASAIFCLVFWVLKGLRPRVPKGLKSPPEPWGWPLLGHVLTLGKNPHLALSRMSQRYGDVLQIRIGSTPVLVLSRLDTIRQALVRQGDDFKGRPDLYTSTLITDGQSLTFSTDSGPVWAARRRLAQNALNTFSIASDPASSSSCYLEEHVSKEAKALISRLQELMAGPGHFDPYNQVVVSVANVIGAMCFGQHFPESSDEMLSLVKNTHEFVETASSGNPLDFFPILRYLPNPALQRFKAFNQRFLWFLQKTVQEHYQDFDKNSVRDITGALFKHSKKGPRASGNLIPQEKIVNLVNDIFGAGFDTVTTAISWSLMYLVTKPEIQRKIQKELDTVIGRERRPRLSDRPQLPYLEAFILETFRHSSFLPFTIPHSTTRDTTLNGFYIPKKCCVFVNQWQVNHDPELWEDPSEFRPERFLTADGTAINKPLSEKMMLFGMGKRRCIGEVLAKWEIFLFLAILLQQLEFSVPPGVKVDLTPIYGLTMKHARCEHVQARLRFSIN
Description: Inhibition of CYP1A2 (unknown origin). The format is ADME.

Data set [4] in a line: Drug metabolism in rat liver microsomes at 5 uM after 20 mins. To be noted: read-out: Drug metabolism. Type of data set: ADME, Microsome. Put shortly: (§2)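 Substrate at 5 µM incubated at 37 °C for 20 min with in-house liver microsome preparations (human, mouse or rat). Reported as the percentage of parent compound metabolized.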
(Liver microsomes are vesicles of endoplasmic reticulum, rich in cytochrome P450 enzymes.)

Data set [5] can be described thus: Drug metabolism in human liver microsomes at 5 uM after 20 mins. Type of data set: ADME, Microsome. To be noted: read-out: Drug metabolism. A digest of the protocol:
as §2

A short description of data set [6]: Drug metabolism in mouse liver microsomes at 5 uM after 20 mins. The note with it: read-out: Drug metabolism. The format is ADME, Microsome. Put shortly:
as §2

Data set [7] deals with Histamine H3 receptor (Rattus norvegicus, UniProt Q9QYN8). Description: Displacement of [3H]N-alpha-methylhistamine from recombinant rat histamine H3 receptor transfected in CHO cell membranes after 1 hr by scintillation counting analysis. Also noted: species or system Membrane. A digest of the protocol: (§3)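 Radioligand displacement of [3H]N-α-methylhistamine using membranes from CHO cells stably transfected with recombinant human or rat H3 receptor. Ki is presented as a range of multiple experiments (n ≥ 3).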

Data set [8] concerns the target Histamine H3 receptor (Homo sapiens, UniProt Q9Y5N1). Nature of the data set: Displacement of [3H]N-alpha-methylhistamine from recombinant human histamine H3 receptor transfected in CHO cell membranes after 1 hr by scintillation counting analysis. Put shortly:
as §3

T1 sequence (Q12809 whole entry): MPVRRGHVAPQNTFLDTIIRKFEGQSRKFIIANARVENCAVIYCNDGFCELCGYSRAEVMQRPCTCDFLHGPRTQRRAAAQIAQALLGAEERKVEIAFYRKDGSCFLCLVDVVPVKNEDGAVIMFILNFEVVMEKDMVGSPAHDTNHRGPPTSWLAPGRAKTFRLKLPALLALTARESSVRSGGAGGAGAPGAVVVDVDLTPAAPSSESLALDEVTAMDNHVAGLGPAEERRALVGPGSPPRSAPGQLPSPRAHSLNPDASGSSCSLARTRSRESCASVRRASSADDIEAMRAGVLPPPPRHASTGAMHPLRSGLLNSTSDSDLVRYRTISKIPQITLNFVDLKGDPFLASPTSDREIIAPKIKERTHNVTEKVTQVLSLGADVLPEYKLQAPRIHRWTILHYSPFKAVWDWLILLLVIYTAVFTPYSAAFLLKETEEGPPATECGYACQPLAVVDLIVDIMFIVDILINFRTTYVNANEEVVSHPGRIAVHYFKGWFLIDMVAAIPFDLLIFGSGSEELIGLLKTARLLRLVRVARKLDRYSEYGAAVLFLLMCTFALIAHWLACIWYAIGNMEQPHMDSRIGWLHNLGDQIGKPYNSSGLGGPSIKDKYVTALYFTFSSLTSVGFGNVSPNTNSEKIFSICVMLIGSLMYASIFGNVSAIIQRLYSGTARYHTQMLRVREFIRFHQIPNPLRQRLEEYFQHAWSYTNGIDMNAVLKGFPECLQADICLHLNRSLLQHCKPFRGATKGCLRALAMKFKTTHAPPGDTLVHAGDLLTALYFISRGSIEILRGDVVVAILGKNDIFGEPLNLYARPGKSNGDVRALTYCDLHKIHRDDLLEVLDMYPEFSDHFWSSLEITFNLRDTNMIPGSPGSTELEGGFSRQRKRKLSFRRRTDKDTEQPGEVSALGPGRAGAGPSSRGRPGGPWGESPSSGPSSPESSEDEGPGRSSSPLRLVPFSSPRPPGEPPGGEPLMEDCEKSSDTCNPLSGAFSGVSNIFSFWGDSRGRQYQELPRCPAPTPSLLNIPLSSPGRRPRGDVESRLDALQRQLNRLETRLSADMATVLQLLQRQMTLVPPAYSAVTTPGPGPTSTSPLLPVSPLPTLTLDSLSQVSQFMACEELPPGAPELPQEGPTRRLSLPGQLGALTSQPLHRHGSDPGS
Sequence of Histamine H3 receptor (Homo sapiens, UniProt Q9Y5N1) (Q9Y5N1 whole entry): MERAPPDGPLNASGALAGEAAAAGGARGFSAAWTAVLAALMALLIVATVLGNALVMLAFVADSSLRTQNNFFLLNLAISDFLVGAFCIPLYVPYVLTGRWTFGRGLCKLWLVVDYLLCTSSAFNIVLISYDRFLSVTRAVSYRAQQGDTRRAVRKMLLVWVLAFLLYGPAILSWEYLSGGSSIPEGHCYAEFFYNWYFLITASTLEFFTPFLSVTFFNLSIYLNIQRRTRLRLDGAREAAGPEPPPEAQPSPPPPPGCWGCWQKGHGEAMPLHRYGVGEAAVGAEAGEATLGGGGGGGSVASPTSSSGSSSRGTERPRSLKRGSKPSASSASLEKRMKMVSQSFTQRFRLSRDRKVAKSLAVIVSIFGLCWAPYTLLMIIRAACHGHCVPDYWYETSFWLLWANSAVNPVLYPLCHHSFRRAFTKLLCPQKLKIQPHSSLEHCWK
Sequence of Cytochrome P450 2C9 (P11712 whole entry): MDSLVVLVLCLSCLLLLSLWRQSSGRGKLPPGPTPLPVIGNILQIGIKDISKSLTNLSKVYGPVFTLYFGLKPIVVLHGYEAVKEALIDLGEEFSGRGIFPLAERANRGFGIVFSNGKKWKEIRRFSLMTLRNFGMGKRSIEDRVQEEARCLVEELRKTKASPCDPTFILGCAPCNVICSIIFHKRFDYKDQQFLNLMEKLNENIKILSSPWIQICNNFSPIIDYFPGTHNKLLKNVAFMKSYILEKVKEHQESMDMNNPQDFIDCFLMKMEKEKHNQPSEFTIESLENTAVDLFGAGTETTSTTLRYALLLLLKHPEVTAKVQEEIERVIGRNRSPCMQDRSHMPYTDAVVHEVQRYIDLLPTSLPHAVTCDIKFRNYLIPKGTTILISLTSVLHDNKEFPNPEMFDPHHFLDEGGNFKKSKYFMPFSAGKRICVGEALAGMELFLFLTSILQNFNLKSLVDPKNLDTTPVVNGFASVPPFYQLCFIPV
Sequence of Histamine H3 receptor (Rattus norvegicus, UniProt Q9QYN8) (Q9QYN8 whole entry): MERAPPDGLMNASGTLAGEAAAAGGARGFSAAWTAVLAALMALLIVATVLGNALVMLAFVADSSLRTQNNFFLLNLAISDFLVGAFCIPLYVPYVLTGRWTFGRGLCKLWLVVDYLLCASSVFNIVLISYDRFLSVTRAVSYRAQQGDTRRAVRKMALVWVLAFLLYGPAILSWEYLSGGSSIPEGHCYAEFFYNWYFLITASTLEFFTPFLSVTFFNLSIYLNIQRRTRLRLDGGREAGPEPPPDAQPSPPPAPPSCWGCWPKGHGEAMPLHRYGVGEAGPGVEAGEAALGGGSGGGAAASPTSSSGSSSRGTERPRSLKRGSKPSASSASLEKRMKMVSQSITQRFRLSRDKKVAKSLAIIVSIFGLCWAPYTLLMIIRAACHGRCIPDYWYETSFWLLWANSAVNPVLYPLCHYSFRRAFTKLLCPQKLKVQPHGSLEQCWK
Sequence of Cytochrome P450 2D6 (P10635 whole entry): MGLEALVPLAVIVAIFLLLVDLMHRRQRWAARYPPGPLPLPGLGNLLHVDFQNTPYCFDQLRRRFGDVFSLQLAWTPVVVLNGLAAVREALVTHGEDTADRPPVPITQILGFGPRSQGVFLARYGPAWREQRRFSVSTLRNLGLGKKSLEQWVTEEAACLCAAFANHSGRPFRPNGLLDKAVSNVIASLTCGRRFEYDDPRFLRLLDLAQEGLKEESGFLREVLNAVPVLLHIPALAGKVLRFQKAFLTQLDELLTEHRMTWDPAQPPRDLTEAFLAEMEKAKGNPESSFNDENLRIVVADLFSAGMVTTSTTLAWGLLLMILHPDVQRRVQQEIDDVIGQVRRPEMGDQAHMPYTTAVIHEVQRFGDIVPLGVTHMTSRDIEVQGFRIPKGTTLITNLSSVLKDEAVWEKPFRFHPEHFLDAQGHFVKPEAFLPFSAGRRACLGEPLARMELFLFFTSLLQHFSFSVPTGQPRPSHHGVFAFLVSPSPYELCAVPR
Sequence of Cytochrome P450 2C19 (P33261 whole entry): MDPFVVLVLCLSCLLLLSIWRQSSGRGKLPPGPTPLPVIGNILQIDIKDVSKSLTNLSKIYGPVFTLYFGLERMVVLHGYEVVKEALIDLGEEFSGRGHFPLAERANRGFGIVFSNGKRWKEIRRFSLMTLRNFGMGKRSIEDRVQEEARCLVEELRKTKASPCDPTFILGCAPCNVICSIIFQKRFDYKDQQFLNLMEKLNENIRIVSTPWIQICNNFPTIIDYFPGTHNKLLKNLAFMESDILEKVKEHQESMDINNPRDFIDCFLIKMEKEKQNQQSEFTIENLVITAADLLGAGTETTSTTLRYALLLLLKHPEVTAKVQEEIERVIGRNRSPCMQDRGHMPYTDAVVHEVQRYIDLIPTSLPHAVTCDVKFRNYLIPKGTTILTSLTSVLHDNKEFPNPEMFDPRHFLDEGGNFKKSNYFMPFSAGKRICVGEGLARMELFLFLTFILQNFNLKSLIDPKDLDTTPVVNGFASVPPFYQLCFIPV
Sequence of Cytochrome P450 3A4 (P08684 whole entry): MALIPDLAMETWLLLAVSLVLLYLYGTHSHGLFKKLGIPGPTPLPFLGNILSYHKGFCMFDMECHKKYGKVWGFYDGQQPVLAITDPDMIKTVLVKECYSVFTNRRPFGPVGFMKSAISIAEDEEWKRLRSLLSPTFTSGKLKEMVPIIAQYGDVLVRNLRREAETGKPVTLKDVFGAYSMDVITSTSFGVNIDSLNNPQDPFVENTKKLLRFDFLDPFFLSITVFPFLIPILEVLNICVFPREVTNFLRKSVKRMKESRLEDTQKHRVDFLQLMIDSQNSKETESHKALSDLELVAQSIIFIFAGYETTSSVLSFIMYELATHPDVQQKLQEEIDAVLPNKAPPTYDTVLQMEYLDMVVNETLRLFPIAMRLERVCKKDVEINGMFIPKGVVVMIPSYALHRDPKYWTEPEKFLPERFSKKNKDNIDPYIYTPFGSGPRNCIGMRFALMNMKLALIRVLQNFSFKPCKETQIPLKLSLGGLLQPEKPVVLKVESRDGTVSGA

Turning to `Cc1cc(N2CC[C@@H](N3CCC[C@H]3C)C2)ccc1NC(=O)c1cc(F)ccc1C`, the Activity entry (in data set [1]; in the data set with Salmonella typhimurium) was “Non-toxic” in each case. The same compound gave an inhibition at 10 µM at hERG (KCNH2) [2] of 77.5%. Also, the inhibition at 1 µM at hERG (KCNH2) [3] was 33.7%. The negative logarithm of the IC50 (pIC50) against Cytochrome P450 3A4, against Cytochrome P450 2C19, against Cytochrome P450 2D6, against Cytochrome P450 2C9, against Cytochrome P450 2B6 and against Cytochrome P450 1A2 was below 4.52 throughout. In addition, the metabolised at 20 min, 5 µM in data set [4] stood at 27%; in data set [5] it was 8%; in data set [6], 17%. For the same compound, the results for the pKi on Histamine H3 receptor [7] and on Histamine H3 receptor [8] were 7.13 and 6.52, respectively.
On to `Cc1cc(N2CC[C@H](N3CCC[C@H]3C)C2)ccc1NC(=O)c1cc(F)ccc1C`, for which the Activity entry (in data set [1]; with Salmonella typhimurium) was “Non-toxic” each time. This compound also yielded an inhibition at 10 µM against hERG (KCNH2) [2] of 84.3%. On hERG (KCNH2) [3], the inhibition at 1 µM came to 43%. For the same compound, the pIC50 against Cytochrome P450 3A4, at Cytochrome P450 2C19, against Cytochrome P450 2D6, against Cytochrome P450 2C9, at Cytochrome P450 2B6 and at Cytochrome P450 1A2 was below 4.52 in each case. Besides, the results for the metabolised at 20 min, 5 µM in data set [4], in data set [5] and in [6] were 60%, 7% and 29%, respectively. In addition, the pKi on Histamine H3 receptor [7] is 7.03; at Histamine H3 receptor [8] it was 6.09.
